Source: ChEMBL document CHEMBL1140274, “Synthesis of (1,4)-naphthoquinono-[3,2-c]-1H-pyrazoles and their (1,4)-naphthohydroquinone derivatives as antifungal, antibacterial, and anticancer agents” (2005)
≈ marks a conversion by molar mass, not a printed value.

Assays:
Pseudomonas aeruginosa = assay: In-vitro minimum inhibitory concentration against the growth of Pseudomonas aeruginosa; assay type: functional
In short: (§1)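 Broth microdilution following NCCLS against each bacterial strain, with the MIC taken as the endpoint.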

Escherichia coli = assay: In-vitro minimum inhibitory concentration against the growth of Escherichia coli; assay type: functional; in short: as §1
Staphylococcus aureus = assay: In-vitro minimum inhibitory concentration against the growth of Staphylococcus aureus; assay type: functional; in short: as §1
Trichophyton benhamiae = assay: In-vitro minimum inhibitory concentration against the growth of Trichophyton mentagrophytes; assay type: functional, Trichophyton mentagraphytes
In short: (§2)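 Broth microdilution following NCCLS, run in 96-well plates with RPMI 1640 medium buffered with MOPS. The MIC was the endpoint against each fungal isolate.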

Cryptococcus neoformans = assay: In-vitro minimum inhibitory concentration against the growth of Cryptococcus neoformans; assay type: functional; in short: as §2
Enterococcus faecalis = assay: In-vitro minimum inhibitory concentration against the growth of Streptococcus faecalis; assay type: functional; in short: as §1
Klebsiella pneumoniae = assay: In-vitro minimum inhibitory concentration against the growth of Klebsiella pneumoniae; assay type: functional; in short: as §1
Sporothrix schenckii = assay: In-vitro minimum inhibitory concentration against the growth of Sporothrix schenckii; assay type: functional; in short: as §2
Aspergillus fumigatus = assay: In-vitro minimum inhibitory concentration against the growth of Aspergillus fumigatus; assay type: functional; in short: as §2
Candida parapsilosis = assay: In-vitro minimum inhibitory concentration against the growth of Candida parapsilosis (ATCC 22019); assay type: functional; details: Lodderomyces parapsilosis; in short: as §2
Candida albicans = assay: In-vitro minimum inhibitory concentration against the growth of Candida albicans; assay type: functional; in short: as §2
Rattus norvegicus [1] = assay: Anticancer activity against Walker 256 carcinosarcoma in rats at a dose of 10 mg/kg [Active]; assay type: functional
Rattus norvegicus [2] = assay: Anticancer activity against Walker 256 carcinosarcoma in rats at a dose of 50 mg/kg [Inactive]; assay type: functional

| Molecule | MIC (Pseudomonas aeruginosa) [µg/mL] | MIC (Escherichia coli) [µg/mL] | MIC (Staphylococcus aureus) [µg/mL] | MIC (Trichophyton benhamiae) [µg/mL] | MIC (Cryptococcus neoformans) [µg/mL] | MIC (Enterococcus faecalis) [µg/mL] | MIC (Klebsiella pneumoniae) [µg/mL] | MIC (Sporothrix schenckii) [µg/mL] | MIC (Aspergillus fumigatus) [µg/mL] | MIC (Candida parapsilosis) [µg/mL] | MIC (Candida albicans) [µg/mL] | T/C (Rattus norvegicus [1]) [%] | T/C (Rattus norvegicus [2]) [%] |
| --- | --- | --- | --- | --- | --- | --- | --- | --- | --- | --- | --- | --- | --- |
| C=CCNC(=O)c1[nH]nc2c1C(=O)c1ccccc1C2=O | > 50 | 12.5 (≈ 44.4 µM) | > 50 | > 50 | > 50 | > 50 | 12.5 (≈ 44.4 µM) | > 50 | > 50 | > 50 | > 50 | – | – |
| NYSTATIN | – | – | – | – | 3.5 | – | – | 13.2 | – | – | 7.8 | – | – |
| O=C1c2ccccc2C(=O)c2c1n[nH]c2C(=O)NCCO | > 50 | 25 (≈ 87.6 µM) | > 50 | > 50 | > 50 | > 50 | 25 (≈ 87.6 µM) | > 50 | > 50 | > 50 | > 50 | – | – |
| C[C@@H]1[C@H](O)[C@@H](C)/C=C/C=C/C=C/C=C/C=C/C=C/C=C/[C@H](O[C@@H]2O[C@H](C)[C@@H](O)[C@H](N)[C@@H]2O)C[C@@H]2O[C@](O)(C[C@@H](O)C[C@@H](O)[C@H](O)CC[C@@H](O)C[C@@H](O)CC(=O)O[C@H]1C)C[C@H](O)[C@H]2C(=O)O [AMPHOTERICIN B] | – | – | – | 1.56 (≈ 1.69 µM) | 0.78 (≈ 0.844 µM) | – | – | – | – | – | 0.39 (≈ 0.422 µM) | – | – |
| CNC(=O)c1[nH]nc2c1C(=O)c1ccccc1C2=O | > 50 | > 50 | > 50 | > 50 | > 50 | > 50 | 25 (≈ 97.9 µM) | > 50 | > 50 | 50 (≈ 196 µM) | > 50 | – | – |
| NNC(=O)c1[nH]nc2c1C(=O)c1ccccc1C2=O | > 50 | > 50 | > 50 | > 50 | > 50 | > 50 | > 50 | > 50 | > 50 | > 50 | > 50 | – | – |
| NNC(=O)c1[nH]nc2c(O)c3ccccc3c(O)c12 | > 50 | > 50 | > 50 | > 50 | 25 (≈ 96.8 µM) | > 50 | > 50 | > 50 | > 50 | > 50 | 25 (≈ 96.8 µM) | – | – |
| OC(Cn1cncn1)(Cn1cncn1)c1ccc(F)cc1F [FLUCONAZOLE] | – | – | – | 0.5 (≈ 1.63 µM) | 1 (≈ 3.27 µM) | – | – | 2 (≈ 6.53 µM) | 2 (≈ 6.53 µM) | 2 (≈ 6.53 µM) | 1 (≈ 3.27 µM) | – | – |
| CCCCNC(=O)c1[nH]nc2c1C(=O)c1ccccc1C2=O | > 50 | > 50 | > 50 | > 50 | > 50 | > 50 | > 50 | > 50 | > 50 | > 50 | > 50 | – | – |
| O=C1C=CC(=O)c2c(O)ccc(O)c21 [NAPHTHAZALIN] | – | – | – | – | – | – | – | – | – | – | – | 37 | – |
| NC[C@H]1O[C@H](O[C@H]2[C@H](O)[C@@H](O[C@H]3O[C@H](CO)[C@@H](O)[C@H](N)[C@H]3O)[C@H](N)C[C@@H]2N)[C@H](O)[C@@H](O)[C@@H]1O [KANAMYCIN] | > 128 | 16 (≈ 33 µM) | 2 (≈ 4.13 µM) | – | – | – | 32 (≈ 66 µM) | – | – | – | – | – | – |
| O=C1c2ccccc2C(=O)c2c1n[nH]c2C(=O)NNc1ccccc1 | > 50 | > 50 | > 50 | > 50 | > 50 | 25 (≈ 75.2 µM) | 12.5 (≈ 37.6 µM) | > 50 | > 50 | > 50 | > 50 | – | – |
| Clc1ccc(COC(Cn2ccnc2)c2ccc(Cl)cc2Cl)c(Cl)c1 (stereo not given) [MICONAZOLE] | – | – | – | < 0.78 | 12.5 (≈ 30 µM) | – | – | – | 12.5 (≈ 30 µM) | – | 25 (≈ 60.1 µM) | – | – |
| GENTAMICIN | 0.78 | – | 0.78 | – | – | – | 0.39 | – | – | – | – | – | – |
| O=C1c2ccccc2C(=O)c2[nH]ncc21 | – | – | – | – | – | – | – | – | – | – | – | – | 115 |
| CCOC(=O)c1[nH]nc2c1C(=O)c1ccccc1C2=O | > 50 | 25 (≈ 92.5 µM) | 25 (≈ 92.5 µM) | > 50 | > 50 | 12.5 (≈ 46.3 µM) | 12.5 (≈ 46.3 µM) | > 50 | > 50 | > 50 | > 50 | – | – |
| O=C(NNc1ccc([N+](=O)[O-])cc1[N+](=O)[O-])c1[nH]nc2c(O)c3ccccc3c(O)c12 | > 50 | > 50 | > 50 | > 50 | > 50 | > 50 | > 50 | > 50 | > 50 | > 50 | 25 (≈ 58.9 µM) | – | – |
| CCOC(=O)c1[nH]nc2c(O)c3ccccc3c(O)c12 | > 50 | 6.25 (≈ 23 µM) | 25 (≈ 91.8 µM) | 25 (≈ 91.8 µM) | 6.25 (≈ 23 µM) | 25 (≈ 91.8 µM) | 6.25 (≈ 23 µM) | 50 (≈ 184 µM) | 25 (≈ 91.8 µM) | 12.5 (≈ 45.9 µM) | 6.25 (≈ 23 µM) | – | – |
